Results of several laboratories.
Compare with care: the assays were run in different laboratories.
SIRT6: NAD-dependent protein deacylase sirtuin-6 (SIRT6, Homo sapiens, UniProt Q8N6T7)
Cacna1b: Voltage-dependent N-type calcium channel subunit alpha-1B (Cacna1b, Rattus norvegicus, UniProt Q02294)

O=C(Nc1ccc(S(=O)(=O)N2CCC(Cl)CC2)cc1)c1ccc([N+](=O)[O-])o1
inhibition (Voltage-dependent L-type calcium channel subunit alpha-1C (Cacna1c, Rattus norvegicus, UniProt P22002); ligand displacement; radioligand; 10 µM): 24%

NC(=O)c1ccc(C(=O)NOCc2ccccc2Br)cc1
inhibition (SIRT6; enzyme activity; inhibitor; fluorescence; 100 µM): 79.7%

CCN(Cc1ccccc1C(F)(F)F)C(=O)C1CCN(S(=O)(=O)c2ccc3[nH]ncc3c2)CC1
inhibition (Cacna1b; ligand displacement; radioligand; 10 µM): 2%

O=C(c1ccc(F)cc1)N(Cc1ccccc1)C1CCCCC1
inhibition (Cacna1b; cell-free assay; 10 µM): 5%

NC(=O)c1ccc(C(=O)NOCc2ccc(Oc3ccccc3)cc2)cc1
inhibition (SIRT6; enzyme activity; inhibitor; fluorescence; 100 µM): 89.1%

C/C(=C\C(=O)OCCCCCCCCC(=O)O)C[C@@H]1OC[C@H](C[C@@H]2O[C@H]2[C@@H](C)[C@H](C)O)[C@@H](O)[C@H]1O
inhibition (C-C chemokine receptor type 5 (CCR5, Homo sapiens, UniProt P51681); calcium signal; antagonist; U87/CD4/CCR5; 20 µM): 76%

COc1ccc(CONC(=O)c2ccc(C(N)=O)cc2)cc1
inhibition (SIRT6; enzyme activity; inhibitor; fluorescence; 100 µM): 78.2%

CC/C(=N\NC(=O)NCc1cccc(O)c1)c1ccc(O)c(C)c1O
inhibition (ALK tyrosine kinase receptor (ALK, Homo sapiens, UniProt Q9UM73, G1202R); enzyme activity; inhibitor; 0.1 µM): -1.5%

Ic1cccc2cnccc12
inhibition (Poly [ADP-ribose] polymerase 2 (PARP2, Homo sapiens, UniProt Q9UGN5); enzyme activity; inhibitor; 10 µM): 40%
